Laboratory results published in ChEMBL document CHEMBL1153402, “Pyrido[2,3-e]-1,2,4-triazolo[4,3-a]pyrazin-1-one as a new scaffold to develop potent and selective human A3 adenosine receptor antagonists. Synthesis, pharmacological evaluation, and ligand-receptor modeling studies” (J Med Chem, 2009).
pKi: −log10 of the molar value. Each block holds one compound with its values, some of them ahead of it.

What was measured:
Bos taurus [1] = organism: Bos taurus; assay: Displacement of [3H]CGS 21680 from bovine striatal membrane adenosine A2A receptor at 20 uM
Outline: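 IC50 from five concentrations in triplicate, nonlinear regression; Ki via Cheng–Prusoff from four assays. Single-point values as percent inhibition at 20 μM.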

Adenosine receptor A1 [2] = molecular target: T1, Adenosine receptor A1 (Bos taurus, UniProt P28190); assay: Displacement of [3H]DPCPX from bovine brain cortical membrane adenosine A1 receptor
T1 sequence (P28190 whole entry): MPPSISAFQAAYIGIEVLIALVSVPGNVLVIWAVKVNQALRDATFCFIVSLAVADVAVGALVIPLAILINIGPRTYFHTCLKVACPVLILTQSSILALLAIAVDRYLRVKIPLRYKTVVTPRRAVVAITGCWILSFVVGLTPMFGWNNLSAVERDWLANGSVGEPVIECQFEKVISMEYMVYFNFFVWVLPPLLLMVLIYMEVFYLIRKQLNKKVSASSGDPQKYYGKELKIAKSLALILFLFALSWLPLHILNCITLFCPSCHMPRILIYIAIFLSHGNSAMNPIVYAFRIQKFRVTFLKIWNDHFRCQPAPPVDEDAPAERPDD

Adenosine receptor A3 = molecular target: T2, Adenosine receptor A3 (Homo sapiens, UniProt P0DMS8); assay: Displacement of [125I]AB-MECA from human cloned adenosine A3 receptor expressed in CHO cells; format: cell-based
T2 sequence (P0DMS8 whole entry): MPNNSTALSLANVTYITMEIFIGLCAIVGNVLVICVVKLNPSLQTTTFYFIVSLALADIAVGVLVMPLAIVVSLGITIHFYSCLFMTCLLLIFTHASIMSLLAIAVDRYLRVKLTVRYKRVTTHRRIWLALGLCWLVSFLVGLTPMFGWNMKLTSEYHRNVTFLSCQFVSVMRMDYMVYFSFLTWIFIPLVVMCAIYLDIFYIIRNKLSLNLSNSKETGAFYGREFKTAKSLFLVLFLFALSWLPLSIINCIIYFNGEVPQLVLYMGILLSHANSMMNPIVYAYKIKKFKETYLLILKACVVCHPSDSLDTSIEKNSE

[3] = molecular target: T3, Adenosine receptor A1 (Bos taurus) (UniProt P28190); assay: Displacement of [3H]DPCPX from bovine brain cortical membrane adenosine A1 receptor at 10 uM
T3 sequence (whole entry): T1 sequence (P28190 whole entry)

Bos taurus [4] = organism: Bos taurus; assay: Displacement of [3H]CGS 21680 from bovine striatal membrane adenosine A2A receptor at 10 uM
[5] = molecular target: T4, Adenosine receptor A3 (Homo sapiens) (UniProt P0DMS8); assay: Displacement of [125I]AB-MECA from human cloned adenosine A3 receptor expressed in CHO cells at 1 uM; format: cell-based
T4 sequence (whole entry): T2 sequence (P0DMS8 whole entry)
Outline: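 IC50 from five displacer concentrations, each in triplicate, by nonlinear regression; Ki by Cheng–Prusoff. Ki as mean of four separate assays, each in triplicate; single-point values as percent inhibition of specific binding at 1 μM.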

Adenosine receptor A2a [6] = molecular target: T5, Adenosine receptor A2a (Homo sapiens, UniProt P29274); assay: Displacement of [3H]NECA from human cloned adenosine A2A receptor expressed in CHO cells; format: cell-based
[7] = Displacement of [3H]CGS 21680 from bovine striatal membrane adenosine A2A receptor; parameters: species or system Bos taurus
[8] = molecular target: T6, Adenosine receptor A1 (Homo sapiens) (UniProt P30542); assay: Displacement of [3H]DPCPX from human cloned adenosine A1 receptor expressed in CHO cells at 10 uM; format: cell-based
T6 sequence (whole entry): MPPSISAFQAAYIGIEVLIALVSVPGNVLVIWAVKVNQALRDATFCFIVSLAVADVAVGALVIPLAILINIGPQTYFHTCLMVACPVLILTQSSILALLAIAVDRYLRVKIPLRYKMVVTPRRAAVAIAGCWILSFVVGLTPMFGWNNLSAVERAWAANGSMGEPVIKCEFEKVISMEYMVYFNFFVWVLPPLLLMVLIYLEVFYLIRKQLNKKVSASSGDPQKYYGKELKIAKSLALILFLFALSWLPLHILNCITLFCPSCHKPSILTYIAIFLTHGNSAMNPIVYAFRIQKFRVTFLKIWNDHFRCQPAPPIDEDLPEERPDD
Outline: (§1)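 CHO cell membranes stably expressing hA1 or hA2A; radioligands [3H]DPCPX (hA1, Kd 3 nM) and [3H]NECA (hA2A, Kd 30 nM). IC50 from five displacer concentrations in triplicate, nonlinear regression; Ki by Cheng–Prusoff; four separate assays. Single-point values as percent inhibition of specific binding at 10 μM.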

[9] = molecular target: T3, Adenosine receptor A1 (Bos taurus); assay: Displacement of [3H]DPCPX from bovine brain cortical membrane adenosine A1 receptor at 20 uM
Outline: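 Bovine cerebral cortical membranes; [3H]DPCPX displacement (Kd 0.3 nM). IC50 from five displacer concentrations in triplicate; Ki by Cheng–Prusoff, mean of four assays.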

Adenosine receptor A2a [10] = molecular target: T5, Adenosine receptor A2a; assay: Displacement of [3H]NECA from human cloned adenosine A2A receptor expressed in CHO cells at 10 uM; format: cell-based; outline: as §1
Adenosine receptor A1 [11] = molecular target: T7, Adenosine receptor A1 (Homo sapiens, UniProt P30542); assay: Displacement of [3H]DPCPX from human cloned adenosine A1 receptor expressed in CHO cells; format: cell-based
T7 sequence (P30542 whole entry): T6 sequence (whole entry)

T5 sequence (P29274 whole entry): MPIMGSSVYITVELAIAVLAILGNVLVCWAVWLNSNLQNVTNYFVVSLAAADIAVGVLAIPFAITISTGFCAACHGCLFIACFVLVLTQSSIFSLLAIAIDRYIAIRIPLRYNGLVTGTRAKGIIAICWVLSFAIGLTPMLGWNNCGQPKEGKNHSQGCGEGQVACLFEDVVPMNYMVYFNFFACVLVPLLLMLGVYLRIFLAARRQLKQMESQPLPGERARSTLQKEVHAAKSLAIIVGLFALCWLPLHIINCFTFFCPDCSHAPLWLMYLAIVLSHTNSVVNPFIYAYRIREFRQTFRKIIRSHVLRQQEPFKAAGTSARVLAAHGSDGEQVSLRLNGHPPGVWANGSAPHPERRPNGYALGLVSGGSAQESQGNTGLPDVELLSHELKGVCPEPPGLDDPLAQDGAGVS

- Activity (Bos taurus [1]): 26%
- pKi (Adenosine receptor A1 [2]): 6.51
- pKi (Adenosine receptor A3): 6.23
SMILES: O=c1[nH]c2ncccc2n2c(=O)n(-c3ccc(F)cc3)nc12

- Activity [3]: 32%
- Activity (Bos taurus [4]): 0%
SMILES: O=C(Nc1nc2c([N+](=O)[O-])cccc2n2c(=O)n(-c3ccccc3)nc12)c1ccccc1

- Activity [3]: 0%
- Activity [5]: 36%
- Activity (Bos taurus [4]): 7%
SMILES: COc1ccc(-n2nc3c(NC(C)=O)nc4c([N+](=O)[O-])cccc4n3c2=O)cc1

- pKi (Adenosine receptor A1 [2]): 8.15
- pKi (Adenosine receptor A2a [6]): 6.68
- pKi (Adenosine receptor A3): 7.93
- pKi [7]: 6.38
- Activity [8]: 37%
SMILES: O=C(Cc1ccccc1)Nc1nc2ncccc2n2c(=O)n(-c3ccccc3)nc12

- Activity [5]: 21%
SMILES: O=c1[nH]c2c([N+](=O)[O-])cccc2n2c(=O)n(-c3ccc(O)cc3)nc12

- pKi [7]: 6.47
SMILES: CCCn1c(=O)c2[nH]c(C3CCCC3)nc2n(CCC)c1=O [1,3-DIPROPYL-8-CYCLOPENTYLXANTHINE [DPCPX]]

- Activity [5]: 45%
SMILES: Nc1nc2c([N+](=O)[O-])cccc2n2c(=O)n(-c3ccc(O)cc3)nc12

- pKi (Adenosine receptor A1 [2]): 6.82
- pKi (Adenosine receptor A2a [6]): 5.65
- pKi (Adenosine receptor A3): 7.15
- pKi [7]: 5.15
- Activity [8]: 8%
SMILES: O=C(Nc1nc2ncccc2n2c(=O)n(-c3ccccc3)nc12)c1ccccc1

- Activity (Bos taurus [1]): 7%
- Activity [9]: 30%
- Activity [5]: 0%
SMILES: O=C(O)c1ccc(-n2nc3c(=O)[nH]c4ncccc4n3c2=O)cc1

- Activity (Bos taurus [1]): 59%
- pKi (Adenosine receptor A1 [2]): 7.85
- pKi (Adenosine receptor A3): 6.86
SMILES: CC(=O)Nc1nc2ncccc2n2c(=O)n(-c3ccccc3)nc12

- Activity [3]: 39%
- Activity [5]: 27%
- Activity (Bos taurus [4]): 0%
SMILES: O=C(c1ccccc1)N(C(=O)c1ccccc1)c1nc2c([N+](=O)[O-])cccc2n2c(=O)n(-c3ccccc3)nc12

- Activity (Bos taurus [1]): 19%
- Activity [9]: 56%
- Activity (Adenosine receptor A2a [10]): 29%
- pKi (Adenosine receptor A3): 7.39
- Activity [8]: 48%
SMILES: COc1ccc(-n2nc3c(NC(C)=O)nc4ncccc4n3c2=O)cc1

- Activity (Bos taurus [1]): 0%
- Activity [9]: 17%
- Activity (Adenosine receptor A2a [10]): 0%
- pKi (Adenosine receptor A3): 8.11
- Activity [8]: 0%
SMILES: COc1ccc(-n2nc3c(N(C(=O)c4ccccc4)C(=O)c4ccccc4)nc4ncccc4n3c2=O)cc1

- Activity (Bos taurus [1]): 0%
- pKi (Adenosine receptor A1 [11]): 6.94
- Activity [9]: 26%
- pKi (Adenosine receptor A3): 8.48
SMILES: COc1ccc(-n2nc3c(=O)[nH]c4ncccc4n3c2=O)cc1

- pKi (Adenosine receptor A1 [2]): 6.74
- pKi (Adenosine receptor A3): 6.31
- pKi [7]: 5.82
SMILES: Nc1nc2ncccc2n2c(=O)n(-c3ccc(F)cc3)nc12

- pKi (Adenosine receptor A1 [2]): 6.95
- pKi (Adenosine receptor A3): 5.87
- pKi [7]: 6.08
SMILES: Nc1nc2ncccc2n2c(=O)n(-c3ccc(O)cc3)nc12

- pKi (Adenosine receptor A3): 6.55
SMILES: O=c1n(-c2ccccc2)nc2c(NC3CCCCC3)nc3c([N+](=O)[O-])cccc3n12

- Activity (Bos taurus [1]): 0%
- Activity [9]: 16%
- Activity [5]: 0%
SMILES: CCOC(=O)c1ccc(-n2nc3c(=O)[nH]c4ncccc4n3c2=O)cc1

- pKi (Adenosine receptor A1 [2]): 9.33
- pKi (Adenosine receptor A2a [6]): 6.68
- pKi (Adenosine receptor A3): 8.08
- pKi [7]: 6.29
- Activity [8]: 36%
SMILES: O=c1n(-c2ccccc2)nc2c(NC3CCCC3)nc3ncccc3n12

- Activity [3]: 20%
- Activity (Bos taurus [4]): 0%
SMILES: COc1ccc(-n2nc3c(N(C(=O)c4ccccc4)C(=O)c4ccccc4)nc4c([N+](=O)[O-])cccc4n3c2=O)cc1

- pKi (Adenosine receptor A1 [2]): 9.42
- pKi (Adenosine receptor A2a [6]): 6.68
- pKi (Adenosine receptor A3): 7.81
- pKi [7]: 6.70
- Activity [8]: 37%
SMILES: O=c1n(-c2ccccc2)nc2c(NC3CCCCC3)nc3ncccc3n12

- Activity [5]: 18%
- Activity (Bos taurus [4]): 36%
SMILES: CC(=O)Nc1nc2c([N+](=O)[O-])cccc2n2c(=O)n(-c3ccccc3)nc12

- Activity (Bos taurus [1]): 0%
- pKi (Adenosine receptor A1 [2]): 6.35
- Activity [5]: 32%
SMILES: O=c1[nH]c2ncccc2n2c(=O)n(-c3ccc(O)cc3)nc12

- Activity (Bos taurus [1]): 12%
- pKi (Adenosine receptor A1 [2]): 6.84
- Activity (Adenosine receptor A2a [10]): 0%
- pKi (Adenosine receptor A3): 6.60
SMILES: O=c1[nH]c2ncccc2n2c(=O)n(-c3ccccc3)nc12

- pKi (Adenosine receptor A3): 6.55
SMILES: O=c1[nH]c2c([N+](=O)[O-])cccc2n2c(=O)n(-c3ccccc3)nc12

- pKi (Adenosine receptor A1 [2]): 5.96
- pKi (Adenosine receptor A3): 6.80
- pKi [7]: 6.38
SMILES: COc1ccc(-n2nc3c(N)nc4ncccc4n3c2=O)cc1

- pKi (Adenosine receptor A1 [2]): 8.51
- pKi (Adenosine receptor A3): 6.18
- pKi [7]: 7.03
SMILES: Nc1nc2ncccc2n2c(=O)n(-c3ccccc3)nc12

- Activity [3]: 35%
- Activity (Bos taurus [4]): 15%
SMILES: COc1ccc(-n2nc3c(NC(=O)c4ccccc4)nc4c([N+](=O)[O-])cccc4n3c2=O)cc1

- Activity (Bos taurus [1]): 12%
- pKi (Adenosine receptor A1 [2]): 7.15
- pKi (Adenosine receptor A3): 6.47
SMILES: O=C(c1ccccc1)N(C(=O)c1ccccc1)c1nc2ncccc2n2c(=O)n(-c3ccccc3)nc12

- Activity (Bos taurus [1]): 17%
- Activity [9]: 39%
- Activity [5]: 0%
SMILES: CCOC(=O)c1ccc(-n2nc3c(N)nc4ncccc4n3c2=O)cc1

- pKi (Adenosine receptor A3): 6.94
SMILES: O=c1n(-c2ccccc2)nc2c(NC3CCCC3)nc3c([N+](=O)[O-])cccc3n12
